Assays:
Homo sapiens [1] = organism: Homo sapiens; assay: Concentration required to kill 50% of PBMCs; type: functional, organism-based
Summary of the method: (§1)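 Uninfected PHA-stimulated PBMCs or CEM cells plated at 2.5 × 10^5 cells/well with diluted drug. Incubated 6 days at 37 °C, 10% CO2. XTT/PMS added and incubated 4 h at 37 °C. Absorbance read at 450 nm, 630 nm reference.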

Homo sapiens [2] = organism: Homo sapiens; assay: Effective concentration of required to inhibit the replication of HIV-1 BY 50% in PMBCs from donor 2; type: functional, organism-based
CCRF-CEM [3] = assay: Concentration required to kill 50% of CEM cells; type: functional, cell-based; details: Homo sapiens; summary of the method: as §1
Homo sapiens [4] = organism: Homo sapiens; assay: Effective concentration of required to inhibit the replication of HIV-1 BY 50% in PMBCs from donor 1; type: functional, organism-based
Homo sapiens [5] = organism: Homo sapiens; assay: Inhibition of Phosphoramidase activity with AZT L-amino acid carbamates; type: functional; details: concentration not given here
Summary of the method: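 CEM cells (1.5 × 10^8) sonicated in 1 mL 20 mM Tris-HCl, 500 mM NaCl, pH 7.5. Whole lysate incubated 45 min at 37 °C with phosphoramidate (from 10 mM water stock) and carbamate (from 10 mM DMSO stock), then stopped with methanol. AZT-MP quantified by RP-HPLC-RIA against a no-carbamate control. Mean of two experiments.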

Homo sapiens [6] = organism: Homo sapiens; assay: Effective concentration required to inhibit the replication of HIV-1 with no pretreatment of activated PBMCs; type: functional, organism-based
Summary of the method: (§2)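 Uninfected PHA-stimulated PBMCs (2.5 × 10^5 cells/mL) given compound in ddH2O in triplicate for 2 h at 37 °C, then LAI/HIV-1 (5000 DPM/10^6 cells) added. In parallel cultures, cells were infected 3 h first and then treated. After 6 days at 37 °C, supernatant RT activity measured.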

U1 = assay: Antiviral activity was determined in chronically infected U1 cell line with HIV-1; type: functional, cell-based; details: Homo sapiens
Summary of the method: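 HIV-1 chronically infected U1 cells (1.5 × 10^5 cells/well) in RPMI 1640 with 10% FBS and 10 ng/mL TNF-α. Compound in ddH2O added to duplicate cultures. Incubated 48 h at 37 °C, 5% CO2. Supernatant p24gag measured by ELISA; XTT assay run on the remaining culture.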

Homo sapiens [7] = organism: Homo sapiens; assay: Effective concentration required to inhibit the replication of HIV-1 in activated PBMCs; type: functional, organism-based
Summary of the method: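 PBMCs held 2 days either resting (no PHA, no IL-2) or with 10 μg/mL PHA, then IL-2 10 U/mL. Nonadherent cells infected with LAI/HIV-1 (5000 DPM/10^6 cells) for 3 h and washed. Plated at 2.5 × 10^5 cells/mL, compounds added in triplicate, 6 days at 37 °C. Supernatant RT activity measured; proviral gag DNA by PCR normalised to IFN-β1.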

[8] = tested on: Human immunodeficiency virus 1; assay: Concentration required to inhibit the production of proviral DNA in unactivated PBMCs
Homo sapiens [9] = organism: Homo sapiens; assay: Effective concentration required to inhibit the replication of HIV-1 with 2 hr pretreatment of activated PBMCs; type: functional, organism-based; summary of the method: as §2
Homo sapiens [10] = organism: Homo sapiens; assay: Effective concentration required to inhibit the replication of HIV-1 by 50% in PMBCs in the presence of thymidine; type: functional, organism-based
[11] = Inhibition of AZT-MP production by cell free extracts of CEM cells; type: functional, Homo sapiens, CCRF-CEM; design: unit not given here
Summary of the method: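 CEM cells (1.5 × 10^8) sonicated in 1 mL 20 mM Tris-HCl, 500 mM NaCl, pH 7.5. Lysate incubated with phosphoramidate and carbamate, each added from 10 mM stock, for 45 min at 37 °C, then stopped with methanol. AZT-MP quantified by RP-HPLC-RIA against a no-carbamate control. Mean of two experiments.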

CCRF-CEM [12] = assay: Effective concentration of required to inhibit the replication of HIV-1 BY 50% in CEM cells; type: functional, cell-based; details: Homo sapiens
Summary of the method: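 PHA-stimulated CEM cells infected 3 h at 37 °C with LAI/HIV-1 (10 000 DPM RT activity/10^6 cells), then washed. Resuspended at 2.5 × 10^5 cells/mL in medium with 10 U/mL IL-2. Drugs in ddH2O added to duplicate or triplicate cultures. Held 6 days at 37 °C; supernatant p24 measured by ELISA.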

Homo sapiens [13] = organism: Homo sapiens; assay: Effective concentration required to inhibit the replication of HIV-1 by 50% in PMBCs in the absence of thymidine; type: functional, organism-based
Homo sapiens [14] = organism: Homo sapiens; assay: (§3) Intracellular of AZT-TP concentrations in LAI/HIV-1 infected PMBCs was determined at a conc of 10 uM); type: functional, organism-based
Summary of the method: (§4)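 PHA-stimulated, LAI/HIV-1-infected PBMCs (donor 2) at 10^6 cells/mL, triplicate, given 10 µM compound ± 50 µM thymidine for 18 h at 37 °C. Cells washed, extracted in 60% methanol overnight at −20 °C, dried and reconstituted. AZT-TP quantified by inhibition of recombinant HIV-1 RT (poly(rA)-oligo(dT), 3H-TTP, 2 h at 37 °C) relative to AZT-TP standards; pmol/10^6 cells.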

Homo sapiens [15] = organism: Homo sapiens; assay: as §3; type: functional, organism-based; summary of the method: as §4; remark: listed apart in the source

Compound	IC50 (Homo sapiens [1]) [µM]	EC50 (Homo sapiens [2]) [µM]	IC50 (CCRF-CEM [3]) [µM]	EC50 (Homo sapiens [4]) [µM]	further results
COC(=O)[C@@H](Cc1ccccc1)NP(=O)(O)OC[C@H]1O[C@@H](n2cc(C)c(=O)[nH]c2=O)C[C@@H]1N=[N+]=[N-]	> 100	0.08	> 100	0.089	
COC(=O)[C@H](C)NP(=O)(O)OC[C@H]1O[C@@H](n2cc(C)c(=O)[nH]c2=O)C[C@@H]1N=[N+]=[N-]	> 100	0.03	> 100	0.05	
COC(=O)[C@H](Cc1ccccc1)NC(=O)OC[C@H]1O[C@@H](n2cc(C)c(=O)[nH]c2=O)C[C@@H]1N=[N+]=[N-].COC(=O)[C@H](Cc1ccccc1)NP(=O)(O)OC[C@H]1O[C@@H](n2cc(C)c(=O)[nH]c2=O)C[C@@H]1N=[N+]=[N-]					inhibition (Homo sapiens [5]): 99.6%
COC(=O)[C@H](Cc1ccccc1)NP(=O)(O)OC[C@H]1O[C@@H](n2cc(C)c(=O)[nH]c2=O)C[C@@H]1N=[N+]=[N-] [listing 1 of 2 here]	> 100	15	> 100	30	EC50 (Homo sapiens [6]): 15 µM; EC50 (U1): 25 µM; EC50 (Homo sapiens [7]): > 100 µM; IC100 [8]: >100 µM; EC50 (Homo sapiens [9]): 1 µM; EC50 (Homo sapiens [10]): > 100 µM; Activity [11]: 6.3; EC50 (CCRF-CEM [12]): < 0.001 µM; EC50 (Homo sapiens [13]): 15 µM
CNC(=O)[C@@H](Cc1ccccc1)NP(=O)(O)OC[C@H]1O[C@@H](n2cc(C)c(=O)[nH]c2=O)C[C@@H]1N=[N+]=[N-]	> 100	0.1	> 100	0.9	
COC(=O)[C@@H](Cc1c[nH]c2ccccc12)NP(=O)(O)OC[C@H]1O[C@@H](n2cc(C)c(=O)[nH]c2=O)C[C@@H]1N=[N+]=[N-].COC(=O)[C@H](Cc1c[nH]c2ccccc12)NC(=O)OC[C@H]1O[C@@H](n2cc(C)c(=O)[nH]c2=O)C[C@@H]1N=[N+]=[N-] [listing 1 of 2 here]					inhibition (Homo sapiens [5]): 60%
COC(=O)[C@H](CC(C)C)NP(=O)(O)OC[C@H]1O[C@@H](n2cc(C)c(=O)[nH]c2=O)C[C@@H]1N=[N+]=[N-]	> 100	1	> 100	1.3	
COC(=O)[C@H](Cc1ccccc1)NP(=O)(O)OC[C@H]1O[C@@H](n2cc(C)c(=O)[nH]c2=O)C[C@@H]1N=[N+]=[N-] [listing 2 of 2 here]					Concentration (pM (10e6*cells)-1) (Homo sapiens [14]): 0; Concentration (pM (10e6*cells)-1) (Homo sapiens [15]): 0.01
COC(=O)[C@@H](Cc1c[nH]c2ccccc12)NP(=O)(O)OC[C@H]1O[C@@H](n2cc(C)c(=O)[nH]c2=O)C[C@@H]1N=[N+]=[N-].COC(=O)[C@H](Cc1c[nH]c2ccccc12)NC(=O)OC[C@H]1O[C@@H](n2cc(C)c(=O)[nH]c2=O)C[C@@H]1N=[N+]=[N-] [listing 2 of 2 here]					Activity [11]: 2.56
